Source: ChEMBL document CHEMBL1138494, “Human glucagon receptor antagonists with thiazole cores. A novel series with superior pharmacokinetic properties” (J Med Chem, 2009)
Activity calls are given as the source filed them. The calls are words filed in the database; no cut-off is given here.

Tests used:
[1] = target: T1, Gastric inhibitory polypeptide receptor (Homo sapiens, UniProt P48546); assay: Displacement of [125I]porcine GIP from human recombinant GIPR receptor expressed in BHK cells by scintillation proximity assay; format: cell-based
T1 sequence (P48546 whole entry): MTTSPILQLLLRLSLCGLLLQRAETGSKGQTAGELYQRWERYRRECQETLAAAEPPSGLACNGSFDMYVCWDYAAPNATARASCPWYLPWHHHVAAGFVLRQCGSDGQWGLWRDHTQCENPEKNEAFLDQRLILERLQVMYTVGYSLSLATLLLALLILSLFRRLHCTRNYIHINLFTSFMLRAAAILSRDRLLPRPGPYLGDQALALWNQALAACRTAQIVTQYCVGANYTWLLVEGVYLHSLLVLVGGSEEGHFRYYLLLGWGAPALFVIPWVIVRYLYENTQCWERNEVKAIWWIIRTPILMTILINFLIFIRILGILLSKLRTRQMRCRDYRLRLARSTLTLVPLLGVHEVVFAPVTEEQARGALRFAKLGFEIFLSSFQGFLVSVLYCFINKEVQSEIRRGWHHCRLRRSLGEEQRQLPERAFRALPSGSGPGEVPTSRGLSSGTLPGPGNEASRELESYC

Glucagon receptor [2] = target: T2, Glucagon receptor (Homo sapiens, UniProt P47871); assay: Displacement of [125I]porcine glucagon from human recombinant glucagon receptor expressed in BHK cells by scintillation proximity assay; format: cell-based
T2 sequence (P47871 whole entry): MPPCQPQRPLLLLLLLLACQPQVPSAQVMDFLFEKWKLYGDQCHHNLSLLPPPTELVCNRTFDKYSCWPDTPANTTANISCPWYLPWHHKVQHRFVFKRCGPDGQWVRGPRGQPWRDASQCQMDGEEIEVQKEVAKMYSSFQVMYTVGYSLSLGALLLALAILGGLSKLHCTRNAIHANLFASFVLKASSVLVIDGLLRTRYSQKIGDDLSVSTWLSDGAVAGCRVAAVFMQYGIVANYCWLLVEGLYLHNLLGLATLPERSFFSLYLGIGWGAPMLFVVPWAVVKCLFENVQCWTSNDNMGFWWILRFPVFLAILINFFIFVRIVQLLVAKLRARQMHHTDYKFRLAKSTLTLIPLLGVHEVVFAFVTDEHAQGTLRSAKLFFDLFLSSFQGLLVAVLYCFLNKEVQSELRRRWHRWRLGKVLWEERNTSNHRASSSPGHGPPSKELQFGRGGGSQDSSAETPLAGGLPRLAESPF

[3] = Half life in fasted Sprague-Dawley rat plasma at 1.66 mg/kg, iv by HTLC-MS/MS analysis; format: ADME, organism-based; design: dose 1.66 mg/kg, route intravenous
How it was run: (§1)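 Rats were dosed intravenously and perorally in separate arms, and plasma concentration-time profiles were obtained. Half-life was taken from the iv arm. Clearance, oral bioavailability, Cmax and Tmax were derived from the profiles.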

[4] = Oral bioavailability in fasted Sprague-Dawley rat at 3 mg/kg by HTLC-MS/MS analysis; format: ADME, organism-based; settings: in vivo
How it was run: (§2)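 Separate intravenous and peroral dosing arms per compound, with plasma concentration followed against time. Oral bioavailability (F_po) is reported per compound together with the intravenous half-life and clearance. The dose used for each arm is listed per compound.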

[5] = Clearance in fasted Sprague-Dawley rat at 1.66 mg/kg, iv and 3 mg/kg, po; format: ADME, organism-based; settings: in vivo; how it was run: as §1
[6] = Cmax in fasted Sprague-Dawley rat at 1.66mg/kg, iv and 3 mg/kg, po; format: ADME, organism-based; design: dose 3 mg/kg, route oral; settings: in vivo; how it was run: as §1
[7] = Tmax in fasted Sprague-Dawley rat at 1.6mg/kg, iv and 3 mg/kg, po; format: ADME, organism-based; design: dose 3 mg/kg, route oral; settings: in vivo
How it was run: (§3)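 Plasma concentration–time profiles were recorded after separate intravenous and peroral dosing at the per-compound doses listed. T_max is reported in min alongside C_max (ng/mL), intravenous half-life and clearance ((mL/min)/kg).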

Homo sapiens [8] = organism: Homo sapiens; assay: Selectivity ratio of IC50 for human recombinant glucagon receptor to IC50 for human recombinant GIPR
How it was run: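 Competition binding of compounds to recombinant human glucagon and GIP receptors on BHK cell membranes, run in parallel as a scintillation proximity assay and, for selected compounds, as a membrane filtration assay.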

Homo sapiens [9] = organism: Homo sapiens; assay: Selectivity for human recombinant glucagon receptor over human GLP1R
Glucagon receptor [10] = target: T2, Glucagon receptor; assay: Binding affinity to human recombinant glucagon receptor expressed in BHK cells by membrane filter assay; format: cell-based
[11] = target: T1, Gastric inhibitory polypeptide receptor; assay: Binding affinity to human recombinant GIPR expressed in BHK cells by membrane filter assay; format: cell-based
Glucagon receptor [12] = target: Glucagon receptor (Rattus norvegicus, UniProt P30082); assay: Binding affinity to glucagon receptor in rat liver membrane by membrane filter assay; format: cell membranes
Glucagon receptor (Rattus norvegicus, UniProt P30082), sequence (P30082 whole entry): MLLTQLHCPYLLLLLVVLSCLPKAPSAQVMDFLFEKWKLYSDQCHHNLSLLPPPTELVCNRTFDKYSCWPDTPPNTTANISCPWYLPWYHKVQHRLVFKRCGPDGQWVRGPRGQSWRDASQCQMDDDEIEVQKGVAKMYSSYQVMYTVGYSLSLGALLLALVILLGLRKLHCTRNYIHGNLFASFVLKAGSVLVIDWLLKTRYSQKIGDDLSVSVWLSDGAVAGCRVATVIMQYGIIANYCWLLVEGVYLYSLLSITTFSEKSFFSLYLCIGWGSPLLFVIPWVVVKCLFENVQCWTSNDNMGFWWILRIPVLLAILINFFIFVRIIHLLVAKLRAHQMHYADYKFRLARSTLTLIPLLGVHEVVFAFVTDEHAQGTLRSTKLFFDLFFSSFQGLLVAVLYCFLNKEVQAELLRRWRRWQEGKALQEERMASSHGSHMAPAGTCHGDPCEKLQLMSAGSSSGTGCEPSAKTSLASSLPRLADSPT

Glucagon receptor [13] = target: Glucagon receptor (Mus musculus, UniProt Q61606); assay: Binding affinity to glucagon receptor in mouse liver membrane by membrane filter assay; format: cell membranes
Glucagon receptor (Mus musculus, UniProt Q61606), sequence (Q61606 whole entry): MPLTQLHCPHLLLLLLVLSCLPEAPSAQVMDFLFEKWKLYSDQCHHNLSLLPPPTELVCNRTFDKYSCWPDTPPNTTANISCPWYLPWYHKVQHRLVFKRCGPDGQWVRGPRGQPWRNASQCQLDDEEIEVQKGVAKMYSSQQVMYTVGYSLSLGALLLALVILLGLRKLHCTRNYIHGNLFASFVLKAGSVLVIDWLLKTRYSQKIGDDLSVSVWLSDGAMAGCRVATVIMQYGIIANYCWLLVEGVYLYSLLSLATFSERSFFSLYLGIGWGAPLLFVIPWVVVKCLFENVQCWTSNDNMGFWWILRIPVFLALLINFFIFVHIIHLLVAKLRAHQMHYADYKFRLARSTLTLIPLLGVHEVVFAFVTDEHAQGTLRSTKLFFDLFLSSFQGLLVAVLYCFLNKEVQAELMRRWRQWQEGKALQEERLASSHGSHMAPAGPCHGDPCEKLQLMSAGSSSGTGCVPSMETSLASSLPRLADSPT

[14] = Binding affinity to glucagon receptor in rabbit liver membrane by membrane filter assay; format: cell membranes, Oryctolagus cuniculus
[15] = Binding affinity to glucagon receptor in pig liver membrane by membrane filter assay; format: cell membranes, Sus scrofa
[16] = Binding affinity to glucagon receptor in dog liver membrane by membrane filter assay; format: cell membranes, Canis lupus familiaris
[17] = Binding affinity to glucagon receptor in monkey liver membrane by membrane filter assay; format: cell membranes, Macaca mulatta
Hepatocyte [18] = assay: Inhibition of glucagon-stimulated glucose production in human primary hepatocytes preincubated for 10 mins before glucagon addition by NADH-linked hexokinase assay; format: functional, cell-based
How it was run: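 Cultured primary human hepatocytes were preincubated with compound for 10 min, then glycogenolysis was induced with 5 nM glucagon for 60 min. Glucose in the medium was measured against basal glycogenolysis. Albumin was present in the assay medium. IC50 was calculated from four experiments, mean ± SEM.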

Hepatocyte [19] = assay: Inhibition of glucagon-stimulated glucose production in rat primary hepatocytes; format: functional, cell-based
[20] = Half life in fasted Sprague-Dawley rat plasma at 1.6 mg/kg, iv by HTLC-MS/MS analysis; format: ADME, organism-based; design: dose 1.6 mg/kg, route intravenous; how it was run: as §1
[21] = Oral bioavailability in fasted Sprague-Dawley rat at 3.15 mg/kg by HTLC-MS/MS analysis; format: ADME, organism-based; settings: in vivo; how it was run: as §2
[22] = Clearance in fasted Sprague-Dawley rat at 1.6 mg/kg, iv and 3.15 mg/kg, po by HTLC-MS/MS analysis; format: ADME, organism-based; settings: in vivo; how it was run: as §1
[23] = Cmax in fasted Sprague-Dawley rat at 1.6 mg/kg, iv and 3.15 mg/kg, po by HTLC-MS/MS analysis; format: ADME, organism-based; settings: in vivo; how it was run: as §1
[24] = Tmax in fasted Sprague-Dawley rat at 1.6 mg/kg, iv and 3.15 mg/kg, po by HTLC-MS/MS analysis; format: ADME, organism-based; settings: in vivo; how it was run: as §3
[25] = Half life in fasted Beagle dog at 0.25 mg/kg, iv; format: ADME, organism-based, Canis lupus familiaris; design: dose 0.25 mg/kg, route intravenous; settings: in vivo
How it was run: (§4)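 Dogs were dosed at 0.25 mg/kg iv and 0.5 mg/kg po, and plasma concentration was followed over time. Half-life came from the iv arm; clearance, Cmax and Tmax were also derived.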

[26] = Oral bioavailability in fasted Beagle dog at 0.5 mg/kg; format: ADME, organism-based, Canis lupus familiaris; settings: in vivo; how it was run: as §2
[27] = Clearance in fasted Beagle dog at 0.25 mg/kg, iv and 0.5 mg/kg, po; format: ADME, organism-based, Canis lupus familiaris; settings: in vivo; how it was run: as §4
[28] = Cmax in fasted Beagle dog at 0.25 mg/kg, iv and 0.5 mg/kg, po; format: ADME, organism-based, Canis lupus familiaris; settings: in vivo; how it was run: as §4
[29] = Tmax in fasted Beagle dog at 0.25 mg/kg, iv and 0.5 mg/kg, po; format: ADME, organism-based, Canis lupus familiaris; settings: in vivo; how it was run: as §3
[30] = Half life in fasted Sprague-Dawley rat plasma at 1.9 mg/kg, iv by HTLC-MS/MS analysis; format: ADME, organism-based; design: dose 1.9 mg/kg, route intravenous; how it was run: as §1
[31] = Oral bioavailability in fasted Sprague-Dawley rat at 3.7 mg/kg by HTLC-MS/MS analysis; format: ADME, organism-based; settings: in vivo; how it was run: as §2
[32] = Clearance in fasted Sprague-Dawley rat at 1.9 mg/kg, iv and 3.7 mg/kg, po by HTLC-MS/MS analysis; format: ADME, organism-based; settings: in vivo; how it was run: as §1
[33] = Cmax in fasted Sprague-Dawley rat at 1.9 mg/kg, iv and 3.7 mg/kg, po by HTLC-MS/MS analysis; format: ADME, organism-based; settings: in vivo; how it was run: as §1
[34] = Tmax in fasted Sprague-Dawley rat at 1.9 mg/kg, iv and 3.7 mg/kg, po by HTLC-MS/MS analysis; format: ADME, organism-based; settings: in vivo; how it was run: as §3

SMILES | IC50 [1] | IC50 (Glucagon receptor [2]) | fold change (FC) (Homo sapiens [8]) | fold change (FC) (Homo sapiens [9]) | other results
O=C(O)CCNC(=O)c1ccc(N(Cc2ccc3c(c2)Cc2ccccc2-3)c2nc(-c3ccc(C(F)(F)F)cc3)cs2)cc1 | 645 nM | 78 nM | 5 | > 50 | half-life [3]: 40 min; bioavailability [4]: 13%; clearance [5]: 31 mL/min/kg; Cmax [6]: 93 ng/mL; Tmax [7]: 1.5 h
O=C(O)CCNC(=O)c1ccc(CN(c2ccc(C3=CCCCC3)cc2)c2nc(-c3ccc(Cl)cc3)c(-c3ccccc3)s2)cc1 | 1000 nM | 86 nM | 5 | > 50 | –
O=C(O)CCNC(=O)c1ccc(N(Cc2ccc3c(c2)Cc2ccccc2-3)c2nc(-c3ccc(OC(F)(F)F)cc3)cs2)cc1 | 732 nM | 81 nM | 5 | > 50 | half-life [3]: 46 min; bioavailability [4]: 13%; clearance [5]: 31 mL/min/kg; Cmax [6]: 82 ng/mL; Tmax [7]: 1.5 h
O=C(O)CCNC(=O)c1ccc(CN(c2ccc3c(c2)CCCC3)c2nc(-c3ccc(Cl)c(Cl)c3)cs2)cc1 | 830 nM | 79 nM | 5 | > 50 | IC50 (Glucagon receptor [10]): 54 nM; IC50 [11]: 390 nM; IC50 (Glucagon receptor [12]): 1600 nM; IC50 (Glucagon receptor [13]): 452 nM; IC50 [14]: 1900 nM; IC50 [15]: 3.3 µM; IC50 [16]: 81 nM; IC50 [17]: 55 nM; IC50 (Hepatocyte [18]): 4 µM; inhibition (Hepatocyte [19]): inactive; half-life [20]: 104 min; bioavailability [21]: 36%; clearance [22]: 5 mL/min/kg; Cmax [23]: 1180 ng/mL; Tmax [24]: 1 h; half-life [25]: 124 min; bioavailability [26]: 92%; clearance [27]: 1.44 mL/min/kg; Cmax [28]: 1190 ng/mL; Tmax [29]: 51 min
O=C(O)CCNC(=O)c1ccc(CN(c2ccc(SC(F)(F)F)cc2)c2nc(-c3ccc(C(F)(F)F)cc3)cs2)cc1 | 777 nM | 34 nM | 5 | > 50 | –
COc1ccccc1-c1csc(N(Cc2ccc(C(=O)NCCC(=O)O)cc2)c2ccc(SC(F)(F)F)cc2)n1 | > 1000 nM | 420 nM | 5 | > 50 | –

More lines, in order of falling IC50 [1], values ahead:

IC50 [1] | IC50 (Glucagon receptor [2]) | fold change (FC) (Homo sapiens [8]) | fold change (FC) (Homo sapiens [9]) | SMILES | other results
638 nM | 99 nM | 5 | > 50 | O=C(O)CCNC(=O)c1ccc(CN(c2ccc3c(c2)CCC3)c2nc(-c3ccc(Cl)c(Cl)c3)cs2)cc1 | –
584 nM | 131 nM | 5 | > 50 | Cc1cc(N(Cc2ccc(C(=O)NCCC(=O)O)cc2)c2nc(-c3cc(C(F)(F)F)cc(C(F)(F)F)c3)cs2)ccc1C(C)C | –
207 nM | 36 nM | 5 | > 50 | O=C(O)CCNC(=O)c1ccc(CN(c2ccc(C3=CCCCC3)cc2)c2nc(-c3ccc(OC(F)(F)F)cc3)cs2)cc1 | half-life [30]: 43 min; bioavailability [31]: 3%; clearance [32]: 34 mL/min/kg; Cmax [33]: 47 ng/mL; Tmax [34]: 1.5 h
